Reference: ChEMBL document CHEMBL1150337, “Lavendamycin antitumor agents: structure-based design, synthesis, and NAD(P)H:quinone oxidoreductase 1 (NQO1) model validation with molecular docking and biological studies” (J Med Chem, 2008)

How the values were obtained:
BE-NQ [1] = assay: Selectivity ratio of IC50 for NQO1 deficient human BE cells to IC50 for human BE-NQ cells expressing NQO1; type: functional
Outline: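 Ratio of MTT-derived IC50 in NQO1-deficient BE cells to IC50 in NQO1-transfected BE-NQ cells. IC50 was read from semilog plots of percent of control vs concentration.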

[2] = target: NAD(P)H dehydrogenase [quinone] 1 (Homo sapiens) (UniProt P15559); assay: Activity of human recombinant NQO1 assessed as reduction of cytochrome c per mg of protein by spectrophotometric assay
Outline: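 Cytochrome c reduction followed at 550 nm as initial rates. Mix: cytochrome c 70 µm, NADH 1 mM, recombinant human NQO1 (0.1–3 µg) and lavendamycin analogue 25 µm in 1 mL Tris-HCl 25 mM pH 7.4 with 0.7 mg/mL BSA and 0.1% Tween-20. At least triplicate.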

BE = assay: Cytotoxicity against NQO1 deficient human BE cells after 4 to 5 days by MTT assay; type: functional, cell-based
Outline: (§1)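 Cells in MEM with Earle's salts, 10% FBS, 37 °C, 5% CO2. Seeded at 10000 cells/mL, attached overnight (16 h). Analogue in medium for 2 h, then fresh medium for 4–5 days. MTT (50 µg) added for 4 h, formazan dissolved in DMSO, absorbance read at 560 nm. IC50 (50% of control survival) taken from semilog plots of percent control vs concentration.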

BE-NQ [3] = assay: Cytotoxicity against human BE-NQ cells expressing human NQO1 after 4 to 5 days by MTT assay; type: functional, cell-based; outline: as §1

Sequence of NAD(P)H dehydrogenase [quinone] 1 (Homo sapiens) (P15559 whole entry): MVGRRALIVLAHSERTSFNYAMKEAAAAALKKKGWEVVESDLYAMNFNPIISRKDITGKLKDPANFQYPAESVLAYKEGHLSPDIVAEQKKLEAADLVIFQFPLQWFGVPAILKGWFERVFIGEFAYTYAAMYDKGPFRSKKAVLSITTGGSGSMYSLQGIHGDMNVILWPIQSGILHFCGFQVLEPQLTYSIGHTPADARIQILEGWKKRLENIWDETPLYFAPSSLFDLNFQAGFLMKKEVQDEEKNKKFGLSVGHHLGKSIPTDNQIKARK

Row | SMILES | Ratio IC50 (BE-NQ [1]) | Activity [2] [µmol/min/mg] | IC50 (BE) [µM] | IC50 (BE-NQ [3]) [µM]
1 | N=C1C=C(O)c2ccc(-c3nc(C(N)=O)cc4c3[nH]c3ccccc34)nc2C1=O | 9 |  |  | 
2 | CCCCNC(=O)c1cc2c([nH]c3ccccc32)c(-c2ccc3c(n2)C(=O)C(NC(C)=O)=CC3=O)n1 | 30 | 143 | 50 | 1.7
3 | NC1=CC(=O)c2ccc(-c3[nH]c(CO)cc4c5ccccc5nc3-4)nc2C1=O | 11 |  |  | 
4 | NC1=CC(=O)c2ccc(-c3nc(C(=O)OCCO)cc4c3[nH]c3ccccc34)nc2C1=O | 7 | 60 | 3.3 | 0.5
5 | CCCC(=O)NC1=CC(=O)c2ccc(-c3nc(C(=O)OCCC(C)C)cc4c3[nH]c3ccccc34)nc2C1=O |  | 3.4 | > 50 | > 50
6 | COC(=O)c1cc2c([nH]c3ccccc32)c(-c2ccc3c(n2)C(=O)C(NC(=O)c2ccco2)=CC3=O)n1 | 1 | 7 | 49 | 47
7 | CCC(C)NC(=O)c1cc2c([nH]c3ccccc32)c(-c2ccc3c(n2)C(=O)C(NC(C)=O)=CC3=O)n1 (configuration not stated) |  | 4.9 | > 50 | > 50
8 | CCCCCCCCOC(=O)c1cc2c([nH]c3ccccc32)c(-c2ccc3c(n2)C(=O)C(N)=CC3=O)n1 | 10 |  |  | 
9 | COC(=O)c1[nH]c(-c2ccc3c(n2)C(=O)C(=N)C=C3O)c2nc3ccccc3c-2c1C | 9 |  |  | 
